From ChEMBL document CHEMBL1138358, “Synthesis and in vivo antitumor evaluation of 2-methoxyestradiol 3-phosphate, 17-phosphate, and 3,17-diphosphate” (J Med Chem, 2007)

Legend:
OVCAR-3 = assay: Cytotoxicity against human OVCAR-3 cells; assay type: functional
SN12C = assay: Cytotoxicity against human SN12C cells; assay type: functional
SF-539 = assay: Cytotoxicity against human SF539 cells; assay type: functional
HCT-116 = assay: Cytotoxicity against human HCT116 cells; assay type: functional
HOP-62 = assay: Cytotoxicity against human HOP62 cells; assay type: functional
MDA-MB-435 = assay: Cytotoxicity against human MDA-MB-435 cells; assay type: functional
UACC-62 = assay: Cytotoxicity against human UACC62 cells; assay type: functional
DU-145 = assay: Cytotoxicity against human DU145 cells; assay type: functional
Plasma [1] = assay: Drug level in Sprague-Dawley rat plasma at 1 mg/kg, iv assessed as 2-methoxyestrone level after 30 mins; assay type: ADME, organism-based; parameters: dose 1 mg/kg, route intravenous; details: in vivo, 0.5 h
Procedure, shortened: (§1)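 Jugular-cannulated Sprague–Dawley rats were fasted overnight and given a single tail-vein dose in 45% (w/v) hydroxypropyl-β-cyclodextrin in water (0.5 mg/mL, 2 mL/kg). K-EDTA blood was drawn via the cannula and the plasma was frozen below −20 °C. Plasma was acidified with formic acid and analysed by negative-ion ESI LC-MS/MS (MRM). Standard curves were spiked into rat plasma.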

Plasma [2] = assay: Drug level in Sprague-Dawley rat plasma at 1 mg/kg, iv assessed as 2-methoxyestrone level after 5 mins; assay type: ADME, organism-based; parameters: dose 1 mg/kg, route intravenous; details: in vivo; procedure, shortened: as §1
Plasma [3] = assay: Drug level in Sprague-Dawley rat plasma at 1 mg/kg, iv assessed as 2-methoxyestradiol level after 60 mins; assay type: ADME, organism-based; parameters: dose 1 mg/kg, route intravenous; details: in vivo, 1 h; procedure, shortened: as §1
[4] = Drug level in Sprague-Dawley rat plasma at 1 mg/kg, iv after 30 mins; assay type: ADME, organism-based; parameters: dose 1 mg/kg, route intravenous; procedure, shortened: as §1
Plasma [5] = assay: Drug level in Sprague-Dawley rat plasma at 1 mg/kg, iv assessed as 2-methoxyestradiol level after 5 mins; assay type: ADME, organism-based; parameters: dose 1 mg/kg, route intravenous; details: in vivo; procedure, shortened: as §1
[6] = Drug level in Sprague-Dawley rat plasma at 1 mg/kg, iv after 60 mins; assay type: ADME, organism-based; parameters: dose 1 mg/kg, route intravenous; procedure, shortened: as §1
[7] = Drug level in Sprague-Dawley rat plasma at 1 mg/kg, iv after 15 mins; assay type: ADME, organism-based; parameters: dose 1 mg/kg, route intravenous; procedure, shortened: as §1
Plasma [8] = assay: Drug level in Sprague-Dawley rat plasma at 1 mg/kg, iv assessed as 2-methoxyestrone level after 60 mins; assay type: ADME, organism-based; parameters: dose 1 mg/kg, route intravenous; details: in vivo, 1 h; procedure, shortened: as §1
Plasma [9] = assay: Drug level in Sprague-Dawley rat plasma at 1 mg/kg, iv assessed as 2-methoxyestradiol level after 120 mins; assay type: ADME, organism-based; parameters: dose 1 mg/kg, route intravenous; details: in vivo, 2 h; procedure, shortened: as §1
Plasma [10] = assay: Drug level in Sprague-Dawley rat plasma at 1 mg/kg, iv assessed as 2-methoxyestradiol level after 30 mins; assay type: ADME, organism-based; parameters: dose 1 mg/kg, route intravenous; details: in vivo, 0.5 h; procedure, shortened: as §1
[11] = Drug level in Sprague-Dawley rat plasma at 1 mg/kg, iv after 120 mins; assay type: ADME, organism-based; parameters: dose 1 mg/kg, route intravenous; procedure, shortened: as §1
Plasma [12] = assay: Drug level in Sprague-Dawley rat plasma at 1 mg/kg, iv assessed as 2-methoxyestrone level after 120 mins; assay type: ADME, organism-based; parameters: dose 1 mg/kg, route intravenous; details: in vivo, 2 h; procedure, shortened: as §1
[13] = Drug level in Sprague-Dawley rat plasma at 1 mg/kg, iv after 5 mins; assay type: ADME, organism-based; parameters: dose 1 mg/kg, route intravenous; procedure, shortened: as §1
Plasma [14] = assay: Drug level in Sprague-Dawley rat plasma at 1 mg/kg, iv assessed as 2-methoxyestradiol level after 15 mins; assay type: ADME, organism-based; parameters: dose 1 mg/kg, route intravenous; details: in vivo, 0.25 h; procedure, shortened: as §1
Plasma [15] = assay: Drug level in Sprague-Dawley rat plasma at 1 mg/kg, iv assessed as 2-methoxyestrone level after 15 mins; assay type: ADME, organism-based; parameters: dose 1 mg/kg, route intravenous; details: in vivo, 0.25 h; procedure, shortened: as §1
[16] = test system: Lewis lung carcinoma cell line; assay: Antitumor activity against LLC cells inoculated in C57BL/6J mouse assessed as lung weight at 200 mg/kg, ip qd for 12 days; assay type: functional; details: route intraperitoneal
Procedure, shortened: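 LLC cells in exponential growth were harvested by brief trypsinization (0.25% trypsin, 0.02% EDTA, 1 min, 37 °C), washed and resuspended at 5 × 10⁵ cells/mL in Ca²⁺/Mg²⁺-free PBS. Mice were housed under SPF conditions, with 10 per group. From day 3 after tumor cell injection, compound was given ip daily for 12 days. On day 15, mean lung weight was corrected for non-tumor-bearing lung weight. T/C = (A − C)/(B − C) versus vehicle (0.1 mL).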

[17] = test system: Lewis lung carcinoma cell line; assay: Antitumor activity against LLC cells inoculated in C57BL/6J mouse assessed as lung weight at 100 mg/kg, ip qd for 12 days; assay type: functional; details: route intraperitoneal
Procedure, shortened: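 LLC cells in exponential growth were harvested by brief trypsinization (1 min, 37 °C), washed, and resuspended at 5 × 10⁵ cells/mL in Ca²⁺/Mg²⁺-free PBS before injection into SPF-housed mice. From day 3 after injection, groups of 10 mice were dosed ip daily for 12 days. On day 15, mean lung weight was corrected for non-tumor-bearing lung weight. T/C = (A − C)/(B − C).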

Cp (Plasma [1]) [ng/mL] | Cp (Plasma [2]) [ng/mL] | Cp (Plasma [3]) [ng/mL] | concentration at 0.5 h [4] [ng/mL] | Cp (Plasma [5]) [ng/mL] | concentration at 1 h [6] [ng/mL] | concentration at 0.25 h [7] [ng/mL] | Cp (Plasma [8]) [ng/mL] | Cp (Plasma [10]) [ng/mL] | concentration at 2 h [11] [ng/mL] | Cp (Plasma [12]) [ng/mL] | SMILES | GI50 (OVCAR-3) [µM] | GI50 (SN12C) [µM] | GI50 (SF-539) [µM] | GI50 (HCT-116) [µM] | GI50 (HOP-62) [µM] | GI50 (MDA-MB-435) [µM] | GI50 (UACC-62) [µM] | GI50 (DU-145) [µM] | Cp (Plasma [9]) [ng/mL] | other results
– | – | – | – | – | – | – | – | – | – | – | CCOP(=O)(OCC)Oc1cc2c(cc1OC)[C@H]1CC[C@]3(C)[C@@H](OP(=O)(OCC)OCC)CC[C@H]3[C@@H]1CC2 | 55 | 16.6 | 19.5 | 20.4 | 21.9 | 56.2 | 11.5 | 13.8 | – | –
– | – | – | – | – | – | – | – | – | – | – | CCOP(=O)(OCC)O[C@H]1CC[C@H]2[C@@H]3CCc4cc(O)c(OC)cc4[C@H]3CC[C@]12C | 15.1 | 17.4 | 19.5 | 19 | – | 13.2 | 14.4 | – | – | –
5 | 5 | 5 | 138 | 34.1 | 21.2 | 351 | 5 | 9.2 | 6.9 | 5 | COc1cc2c(cc1O)CC[C@@H]1[C@@H]2CC[C@]2(C)[C@@H](OP(=O)(O)O)CC[C@@H]12 | – | > 100 | 75.9 | 87.1 | – | 20 | 38 | – | 5 | concentration at 5 min [13]: 1320 ng/mL; Cp (Plasma [14]): 15 ng/mL; Cp (Plasma [15]): 5 ng/mL
8.8 | 16.3 | 5.3 | 7.1 | 153.4 | 1.2 | 31.3 | 2.7 | 22.3 | < 1 | 5 | COc1cc2c(cc1OP(=O)([O-])O)CC[C@@H]1[C@@H]2CC[C@]2(C)[C@@H](O)CC[C@@H]12.[Na+] | 0.34 | 1.31 | 0.66 | 1.45 | 0.69 | 0.11 | 1.32 | 2.95 | 5 | Activity [16]: 0.23 g; Activity [17]: 0.44 g; concentration at 5 min [13]: 366 ng/mL; Cp (Plasma [14]): 57.3 ng/mL; Cp (Plasma [15]): 12.7 ng/mL
– | – | – | – | – | – | – | – | – | – | – | COc1cc2c(cc1O)CC[C@@H]1[C@@H]2CC[C@]2(C)C(=O)CC[C@@H]12 | – | – | – | – | – | – | – | – | 5 | –
– | – | – | – | – | – | – | – | – | – | – | COc1cc2c(cc1OP(=O)(O)O)CC[C@@H]1[C@@H]2CC[C@]2(C)[C@@H](OP(=O)(O)O)CC[C@@H]12 | > 100 | > 100 | – | > 100 | > 100 | > 100 | > 100 | > 100 | – | –

SMILES | Cp (Plasma [1]) [ng/mL] | Cp (Plasma [2]) [ng/mL] | Cp (Plasma [3]) [ng/mL] | concentration at 0.5 h [4] [ng/mL] | Cp (Plasma [5]) [ng/mL] | concentration at 1 h [6] [ng/mL] | concentration at 0.25 h [7] [ng/mL] | Cp (Plasma [8]) [ng/mL] | Cp (Plasma [10]) [ng/mL] | concentration at 2 h [11] [ng/mL] | Cp (Plasma [12]) [ng/mL] | GI50 (OVCAR-3) [µM] | GI50 (SN12C) [µM] | GI50 (SF-539) [µM] | GI50 (HCT-116) [µM] | GI50 (HOP-62) [µM] | GI50 (MDA-MB-435) [µM] | GI50 (UACC-62) [µM] | GI50 (DU-145) [µM] | Cp (Plasma [9]) [ng/mL] | other results
COc1cc2c(cc1O)CC[C@@H]1[C@@H]2CC[C@]2(C)[C@@H](O)CC[C@@H]12 [2-METHOXYESTRADIOL] | 5.4 | 6.3 | 11.3 | 44.7 | 764 | 11.3 | 168 | 5 | 44.7 | 5 | 5 | 0.21 | 0.95 | 0.32 | 0.47 | 0.7 | 0.08 | 0.36 | 1.8 | 5 | Activity [16]: 0.44 g; concentration at 5 min [13]: 764 ng/mL; Cp (Plasma [14]): 168 ng/mL; Cp (Plasma [15]): 5 ng/mL
